Assay results published in PMC9302689 (British Journal of Clinical Pharmacology, 2022).

What was measured:
dogs = assay: Preclinical multiple dose toxicology study in dogs; assay type: in vivo
α1A‐adrenoceptor = molecular target: T1, α1A‐adrenoceptor (Homo sapiens, UniProt P35348); assay: In vitro binding affinity, α1A-adrenoceptor; details: read-out: Ki, α1A-adrenoceptor; preclinical in vitro panel
T1 sequence (P35348 1-466): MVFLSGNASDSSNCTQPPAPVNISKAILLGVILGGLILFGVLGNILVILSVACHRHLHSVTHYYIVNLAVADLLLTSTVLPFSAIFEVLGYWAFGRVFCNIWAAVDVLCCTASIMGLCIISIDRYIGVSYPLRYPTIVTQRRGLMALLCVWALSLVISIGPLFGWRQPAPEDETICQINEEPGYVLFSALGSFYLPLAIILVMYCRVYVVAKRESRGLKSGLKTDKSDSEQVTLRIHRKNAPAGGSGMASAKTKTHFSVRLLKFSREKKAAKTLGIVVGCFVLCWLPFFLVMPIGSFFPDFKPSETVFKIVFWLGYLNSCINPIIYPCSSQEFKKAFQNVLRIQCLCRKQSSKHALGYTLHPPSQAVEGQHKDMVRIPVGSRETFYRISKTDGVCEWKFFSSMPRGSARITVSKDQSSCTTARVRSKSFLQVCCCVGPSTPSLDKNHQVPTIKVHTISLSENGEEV

SERT = SERT (Homo sapiens, UniProt P31645); assay: In vitro binding affinity, SERT; details: read-out: Ki, SERT; preclinical in vitro panel
Sequence of SERT (P31645 whole entry, species assumed): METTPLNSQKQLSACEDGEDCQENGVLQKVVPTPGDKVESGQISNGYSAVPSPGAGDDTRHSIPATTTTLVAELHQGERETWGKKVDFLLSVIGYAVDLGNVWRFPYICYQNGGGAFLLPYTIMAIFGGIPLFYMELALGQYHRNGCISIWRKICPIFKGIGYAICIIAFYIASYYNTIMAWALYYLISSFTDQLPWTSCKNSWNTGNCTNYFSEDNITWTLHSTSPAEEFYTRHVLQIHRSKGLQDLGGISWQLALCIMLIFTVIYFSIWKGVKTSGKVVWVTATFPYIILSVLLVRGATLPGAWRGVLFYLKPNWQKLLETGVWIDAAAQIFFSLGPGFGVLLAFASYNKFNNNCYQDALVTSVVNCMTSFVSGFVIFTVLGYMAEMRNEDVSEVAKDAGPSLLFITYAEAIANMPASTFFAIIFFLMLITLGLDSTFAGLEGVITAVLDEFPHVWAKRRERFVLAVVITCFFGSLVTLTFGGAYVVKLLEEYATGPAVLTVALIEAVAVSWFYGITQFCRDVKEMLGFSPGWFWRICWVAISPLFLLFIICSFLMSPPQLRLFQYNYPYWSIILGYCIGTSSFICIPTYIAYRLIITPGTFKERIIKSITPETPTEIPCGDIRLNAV

healthy male subjects [1] = assay: NeuroCart smooth pursuit; assay type: in vivo, human; details: 12-hour post-dose period
Summary of the method: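 This used the same head-fixed screen set-up as the saccade test. Subjects tracked a dot moving continuously at 0.3–1.1 Hz in 0.1 Hz steps, twice pre-dose and at 0.5–10 h after a single dose or placebo. Change from baseline over 12 h was analysed by MMRM against pooled placebo, with baseline as covariate.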

[2] = Preclinical pharmacokinetic studies; assay type: in vivo; details: dogs and rats, oral administration
neuronal abnormalities = assay: Preclinical test for neuronal abnormalities; assay type: in vivo; details: up to a HED of 3360 mg
healthy male subjects [3] = assay: Orthostatic hypotension; assay type: in vivo, human
healthy male subjects [4] = assay: NeuroCart pupillometry; assay type: in vivo, human; details: 12-hour post-dose period
Summary of the method: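 In healthy men given a single dose or placebo, both eyes were photographed simultaneously with the head in a support. This was done twice pre-dose and at 0.5–10 h post-dose. Change from baseline over 12 h was analysed by MMRM against pooled placebo, with baseline as covariate.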

healthy male subjects [5] = assay: NeuroCart adaptive tracking; assay type: in vivo, human; details: 12-hour post-dose period
Summary of the method: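 Fasted healthy men received a single dose or placebo capsule. Testing was done in a quiet, dim room, one subject at a time, after training at screening. Runs were twice pre-dose and at 0.5–10 h post-dose. The read-out was mean circle speed as % of maximum over 3.5 min. Change from baseline over 12 h was analysed by MMRM against pooled placebo, with baseline as covariate.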

[6] = molecular target: sigma non‐opioid intracellular receptor 1 (Homo sapiens, UniProt Q99720); assay: In vitro binding affinity, sigma non-opioid intracellular receptor 1
Sequence of sigma non‐opioid intracellular receptor 1 (Q99720 whole entry, species assumed): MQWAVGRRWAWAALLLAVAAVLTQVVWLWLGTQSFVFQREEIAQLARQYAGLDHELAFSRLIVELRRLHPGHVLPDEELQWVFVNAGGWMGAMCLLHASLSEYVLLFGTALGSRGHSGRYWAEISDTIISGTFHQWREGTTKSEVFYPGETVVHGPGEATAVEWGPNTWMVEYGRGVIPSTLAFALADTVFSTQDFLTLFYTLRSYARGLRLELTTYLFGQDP

μ receptor = μ receptor (Homo sapiens, UniProt P35372); assay: In vitro binding affinity, μ receptor
Sequence of μ receptor (P35372 whole entry): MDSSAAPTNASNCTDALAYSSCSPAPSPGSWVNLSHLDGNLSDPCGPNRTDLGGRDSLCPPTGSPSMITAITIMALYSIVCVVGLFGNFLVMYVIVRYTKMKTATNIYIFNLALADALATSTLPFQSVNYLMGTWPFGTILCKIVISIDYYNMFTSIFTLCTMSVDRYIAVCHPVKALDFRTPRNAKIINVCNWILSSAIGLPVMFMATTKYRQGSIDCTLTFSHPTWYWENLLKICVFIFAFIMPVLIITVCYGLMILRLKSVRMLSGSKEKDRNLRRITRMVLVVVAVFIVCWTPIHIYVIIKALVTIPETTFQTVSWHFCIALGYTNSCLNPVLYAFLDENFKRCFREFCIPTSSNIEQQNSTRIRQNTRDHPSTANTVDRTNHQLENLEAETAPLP

rats = assay: Preclinical multiple dose toxicology study in rats; assay type: in vivo
healthy male subjects [7] = assay: VAS Bowdle; assay type: in vivo, human; details: 12-hour post-dose period
Summary of the method: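 Psychedelic effects were rated on 13 lines scored from 0 (not at all) to 100 mm (extremely), twice pre-dose and at 0.5–10 h post-dose. Change from baseline over 12 h was analysed by MMRM with baseline as covariate. The 3 mg dose group, not placebo, served as the reference.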

CN1CCC23CCCCC2C1Cc1ccc(C(N)=O)cc13 (stereo not drawn) [ALKS 7119, (9α, 13α)‐17‐methylmorphinan‐3‐carboxamide]
human equivalent dose (HED) of NOAEL (dogs; dog NOAEL): 97.2 mg | NOAEL (dogs; dogs, multiple dose toxicology): 3 mg/kg | Ki (α1A‐adrenoceptor): 980 nM | Ki (SERT): 35 nM | Smooth pursuit, LSM CFB (healthy male subjects [1]; 3 mg single oral dose): −0.26% | Smooth pursuit, LSM CFB (healthy male subjects [1]; 10 mg single oral dose): 0.06% | Smooth pursuit, LSM CFB (healthy male subjects [1]; 25 mg single oral dose): −1.44% | Smooth pursuit, LSM CFB (healthy male subjects [1]; 50 mg single oral dose): −0.03% | Smooth pursuit, LSM CFB (healthy male subjects [1]; 75 mg single oral dose): −3.44% | Smooth pursuit, LSM CFB (healthy male subjects [1]; 100 mg single oral dose): −0.49% | Smooth pursuit, LSM CFB (healthy male subjects [1]; 125 mg single oral dose): −3.82% | Smooth pursuit, LSM CFB (healthy male subjects [1]; 150 mg single oral dose): −1.14% | Smooth pursuit, LSM CFB (healthy male subjects [1]; 175 mg single oral dose): −1.07% | Smooth pursuit, LSM CFB (healthy male subjects [1]; 200 mg single oral dose): 1.24% | median time to maximum plasma concentration (tmax) [2]: 30 min | Potential to induce neuronal abnormalities (neuronal abnormalities): no potential to induce neuronal abnormalities | Incidence of orthostatic hypotension (healthy male subjects [3]; 200 mg dosing group, three subjects): 37.5% | Incidence of orthostatic hypotension (healthy male subjects [3]; all ALKS 7119 dose groups (placebo 15%)): 17.5% | Left pupil/iris ratio, LSM CFB (healthy male subjects [4]; 3 mg single oral dose): 0.01 | Right pupil/iris ratio, LSM CFB (healthy male subjects [4]; 3 mg single oral dose): 0.02 | Left pupil/iris ratio, LSM CFB (healthy male subjects [4]; 10 mg single oral dose): 0.04 | Right pupil/iris ratio, LSM CFB (healthy male subjects [4]; 10 mg single oral dose): 0.03 | Left pupil/iris ratio, LSM CFB (healthy male subjects [4]; 25 mg single oral dose): 0.04 | Right pupil/iris ratio, LSM CFB (healthy male subjects [4]; 25 mg single oral dose): 0.03 | Left pupil/iris ratio, LSM CFB (healthy male subjects [4]; 50 mg single oral dose): 0.05 | Right pupil/iris ratio, LSM CFB (healthy male subjects [4]; 50 mg single oral dose): 0.07 | Left pupil/iris ratio, LSM CFB (healthy male subjects [4]; 75 mg single oral dose): 0.04 | Right pupil/iris ratio, LSM CFB (healthy male subjects [4]; 75 mg single oral dose): 0.03 | Left pupil/iris ratio, LSM CFB (healthy male subjects [4]; 100 mg single oral dose): 0.04 | Right pupil/iris ratio, LSM CFB (healthy male subjects [4]; 100 mg single oral dose): 0.05 | Left pupil/iris ratio, LSM CFB (healthy male subjects [4]; 125 mg single oral dose): 0.04 | Right pupil/iris ratio, LSM CFB (healthy male subjects [4]; 125 mg single oral dose): 0.05 | Left pupil/iris ratio, LSM CFB (healthy male subjects [4]; 150 mg single oral dose): 0.03 | Right pupil/iris ratio, LSM CFB (healthy male subjects [4]; 150 mg single oral dose): 0.05 | Left pupil/iris ratio, LSM CFB (healthy male subjects [4]; 175 mg single oral dose): 0.05 | Right pupil/iris ratio, LSM CFB (healthy male subjects [4]; 175 mg single oral dose): 0.06 | Left pupil/iris ratio, LSM CFB (healthy male subjects [4]; 200 mg single oral dose): 0.08 | Right pupil/iris ratio, LSM CFB (healthy male subjects [4]; 200 mg single oral dose): 0.06 | Adaptive tracking, LSM CFB (healthy male subjects [5]; 3 mg single oral dose): 0.15% | Adaptive tracking, LSM CFB (healthy male subjects [5]; 10 mg single oral dose): 2.4% | Adaptive tracking, LSM CFB (healthy male subjects [5]; 25 mg single oral dose): 0.24% | Adaptive tracking, LSM CFB (healthy male subjects [5]; 50 mg single oral dose): 2.04% | Adaptive tracking, LSM CFB (healthy male subjects [5]; 75 mg single oral dose): 0.25% | Adaptive tracking, LSM CFB (healthy male subjects [5]; 100 mg single oral dose): 1.05% | Adaptive tracking, LSM CFB (healthy male subjects [5]; 125 mg single oral dose): 0.8% | Adaptive tracking, LSM CFB (healthy male subjects [5]; 150 mg single oral dose): 0.65% | Adaptive tracking, LSM CFB (healthy male subjects [5]; 175 mg single oral dose): 0.9% | Adaptive tracking, LSM CFB (healthy male subjects [5]; 200 mg single oral dose): 0.72% | Affinity for sigma non-opioid intracellular receptor 1 lower than for SERT [6]: 900 fold | Affinity for μ receptor lower than for SERT (μ receptor): 17 fold | Ki (μ receptor; read-out: Ki, μ receptor, preclinical in vitro panel): 600 nM | human equivalent dose (HED) of NOAEL (rats; rat NOAEL, body surface area extrapolation per FDA guidelines): 96 mg | NOAEL (rats; rats, multiple dose toxicology): 10 mg/kg | VAS Bowdle “external perception”, LSM CFB (healthy male subjects [7]; 3 mg single oral dose): 0.00 | VAS Bowdle “feeling high”, LSM CFB (healthy male subjects [7]; 3 mg single oral dose): 0.00 | VAS Bowdle “internal perception”, LSM CFB (healthy male subjects [7]; 3 mg single oral dose): 0.00 | VAS Bowdle “external perception”, LSM CFB (healthy male subjects [7]; 10 mg single oral dose): 0.00 | VAS Bowdle “feeling high”, LSM CFB (healthy male subjects [7]; 10 mg single oral dose): 0.00 | VAS Bowdle “internal perception”, LSM CFB (healthy male subjects [7]; 10 mg single oral dose): 0.00 | VAS Bowdle “external perception”, LSM CFB (healthy male subjects [7]; 25 mg single oral dose): 0.00 | VAS Bowdle “feeling high”, LSM CFB (healthy male subjects [7]; 25 mg single oral dose): 0.00 | VAS Bowdle “internal perception”, LSM CFB (healthy male subjects [7]; 25 mg single oral dose): 0.00 | VAS Bowdle “external perception”, LSM CFB (healthy male subjects [7]; 50 mg single oral dose): 0.00 | VAS Bowdle “feeling high”, LSM CFB (healthy male subjects [7]; 50 mg single oral dose): 0.00 | VAS Bowdle “internal perception”, LSM CFB (healthy male subjects [7]; 50 mg single oral dose): 0.00 | VAS Bowdle “external perception”, LSM CFB (healthy male subjects [7]; 75 mg single oral dose): 0.00 | VAS Bowdle “feeling high”, LSM CFB (healthy male subjects [7]; 75 mg single oral dose): 0.00 | VAS Bowdle “internal perception”, LSM CFB (healthy male subjects [7]; 75 mg single oral dose): 0.00 | VAS Bowdle “external perception”, LSM CFB (healthy male subjects [7]; 100 mg single oral dose): 0.00 | VAS Bowdle “feeling high”, LSM CFB (healthy male subjects [7]; 100 mg single oral dose): 0.00 | VAS Bowdle “internal perception”, LSM CFB (healthy male subjects [7]; 100 mg single oral dose): 0.00 | VAS Bowdle “external perception”, LSM CFB (healthy male subjects [7]; 125 mg single oral dose): 0.00 | VAS Bowdle “feeling high”, LSM CFB (healthy male subjects [7]; 125 mg single oral dose): 0.00 | VAS Bowdle “internal perception”, LSM CFB (healthy male subjects [7]; 125 mg single oral dose): 0.00 | VAS Bowdle “external perception”, LSM CFB (healthy male subjects [7]; 150 mg single oral dose): 0.00 | VAS Bowdle “feeling high”, LSM CFB (healthy male subjects [7]; 150 mg single oral dose): 0.00 | VAS Bowdle “internal perception”, LSM CFB (healthy male subjects [7]; 150 mg single oral dose): 0.00 | VAS Bowdle “external perception”, LSM CFB (healthy male subjects [7]; 175 mg single oral dose): 0.00 | VAS Bowdle “feeling high”, LSM CFB (healthy male subjects [7]; 175 mg single oral dose): 0.00 | VAS Bowdle “internal perception”, LSM CFB (healthy male subjects [7]; 175 mg single oral dose): 0.00 | VAS Bowdle “external perception”, LSM CFB (healthy male subjects [7]; 200 mg single oral dose): 0.00 | VAS Bowdle “feeling high”, LSM CFB (healthy male subjects [7]; 200 mg single oral dose): 0.00 | VAS Bowdle “internal perception”, LSM CFB (healthy male subjects [7]; 200 mg single oral dose): 0.00
